Drawing on ChEMBL document CHEMBL3232811, “Mineralocorticoid receptor antagonists: identification of heterocyclic amide replacements in the oxazolidinedione series” (Bioorg Med Chem Lett, 2014), this text covers Vd, bioavailability and AUC/dose for two compounds.

Type in all cases: ADME, organism-based
Details in all cases: in vivo

The nature of data set [1]: Volume of distribution in rat at 1 mg/kg, iv and 2 mg/kg, po. Summed up:
(§1)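 Rat PK: compound formulated at 1 mg/mL in PEG 200:water (70:30). Dosed iv at 1 mg/kg (n = 2) and orally at 2 mg/kg (n = 3). Blood concentrations measured by LC/MS/MS after protein precipitation with acetonitrile.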

Data set [2] in a line: Oral bioavailability in rat at 2 mg/kg. The procedure, abridged:
as §1

The test system of the next data set is Rattus norvegicus. As to the kind of experiment: Dose normalized AUC in rat at 1 mg/kg, iv. The arrangement: dose 1 mg/kg, route intravenous. The procedure, abridged: as §1

`COc1cc(OC)cc(-c2nnc([C@@]3(Cc4ccccc4)OC(=O)N([C@H](C)c4ccccc4)C3=O)o2)c1` returned a Vd in data set [1] of 1.2 L/kg. In data set [2], the bioavailability (usually the share of a dose that reaches the circulation, judged against a reference dose that is usually intravenous) was 44%. In the data set on Rattus norvegicus, this compound displayed an AUC/dose of 3.7 µM·kg·h/mg.

As for `C[C@H](c1ccccc1)N1C(=O)O[C@](Cc2ccccc2)(c2nnc(C3(c4ccccc4)CC3)o2)C1=O`, the Vd in data set [1] came to 1 L/kg. This compound also yielded a bioavailability in data set [2] of 89%. For the same compound, the AUC/dose with Rattus norvegicus came to 4.4 µM·kg·h/mg.
